Results from ChEMBL document CHEMBL4138161, “Discovery of simplified sampangine derivatives as novel fungal biofilm inhibitors” (Eur J Med Chem, 2018).
≈ marks a conversion by molar mass, not a printed value. Calls of active or inactive are those of the source. The rule behind the calls is not given here.

Legend:
[1] = tested on: Staphylococcus aureus; experiment: Antibacterial activity against Staphylococcus aureus Mu50 after 24 hrs; type: functional; conditions: Mu50, 24 h
[2] = tested on: CAPAN-1; experiment: Cytotoxicity against human Capan1 cells assessed as cell growth inhibition after 48 hrs by CCK8 assay; type: cell-based; conditions: CAPAN-1, 48 h
[3] = tested on: Nakaseomyces glabratus; experiment: Antifungal activity against Candida glabrata 537 after 24 hrs by spectrophotometric analysis; type: functional; conditions: Nakaseomyces glabratus, 537, 24 h
Procedure, shortened: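 Broth microdilution in RPMI 1640, inoculum 5×10^3 CFU/mL, compounds from 6.4 mg/mL DMSO stocks, 35 ℃ for 24 h. Growth read as OD600; MIC80 taken as lowest concentration giving 80% growth inhibition. Triplicate.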

[4] = tested on: Candida albicans; experiment: Antifungal activity against fluconazole-resistant Candida albicans clinical isolate 103 after 24 hrs by spectrophotometric analysis; type: functional; conditions: isolate 103, 24 h
Procedure, shortened: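 Broth microdilution (MIC80) against fluconazole-resistant clinical C. albicans isolates from a Shanghai hospital. Strains were grown in YPD at 30 ℃. Compounds came from 6.4 mg/mL DMSO stocks and were tested over a concentration series on 5×10^3 CFU/mL inoculum in RPMI 1640 at 35 ℃ for 24 h. OD600 was read; MIC80 is the lowest concentration giving 80% growth inhibition. Done in triplicate.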

[5] = tested on: Candida albicans; experiment: Antibiofilm activity against Candida albicans SC5314 assessed as disruption of biofilm formation at 6.4 ug/ml; type: functional, organism-based
[6] = tested on: Candida albicans; experiment: Antibiofilm activity against Candida albicans SC5314 cultured in Lee media assessed inhibition of yeast-to-hypha morphological transition after 3 hrs; type: functional, organism-based
Procedure, shortened: (§1)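 Hyphal induction in Lee's (pH 6.8), Spider, SLAD or RPMI 1640 medium with compound; morphology assessed by microscopy.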

[7] = tested on: Candida albicans; experiment: Antibiofilm activity against Candida albicans SC5314 assessed down regulation of UME6 gene at 0.4 ug/ml after 1 hr by qRT-PCR analysis; type: functional, organism-based
Procedure, shortened: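 Biofilm grown in dishes with 0.4 µg/mL compound or DMSO control for 1 h; total RNA isolated and transcripts quantified by real-time RT-PCR. Normalized to 18S rRNA, expressed as fold change vs untreated SC5314. Mean ± SD of three independent experiments.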

[8] = tested on: Candida albicans; experiment: Antifungal activity against Candida albicans infected in Sprague-Dawley rat vaginal infection model assessed as reduction in vaginal fungal burden at 1 mg/kg, administered intravaginally on day 1 to day 3 post fungal inoculation measured on day 4; type: functional, organism-based
Procedure, shortened: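 Ovariectomized rats inoculated intravaginally with 0.1 mL of 1×10^7 CFU/mL C. albicans on days 10, 11 and 12 after surgery. Compound in saline with 1% DMSO (2, 4, 8 mg/mL) given intravaginally on days 1–3 post-inoculation. On day 4, 100 µL vaginal fluid plated on chloramphenicol SDA agar for CFU counts.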

[9] = tested on: Caenorhabditis elegans; experiment: Toxicity in Caenorhabditis elegans AU37 at 6.25 to 100 ug/ml after 2 days; type: organism-based; conditions: in vivo, 48 h
Procedure, shortened: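 Nematodes placed in medium containing a range of compound concentrations, held at 25 ℃ for 2 d, checked daily and photographed on day 2.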

[10] = tested on: Candida albicans; experiment: Antibiofilm activity against Candida albicans SC5314 cultured in RPMI 1640 media assessed inhibition of yeast-to-hypha morphological transition after 3 hrs; type: functional, organism-based; procedure, shortened: as §1
[11] = tested on: Candida albicans; experiment: Antibiofilm activity against Candida albicans SC5314 assessed as disruption of biofilm formation at 12.8 ug/ml; type: functional, organism-based

SMILES | MIC80 [1] [µg/mL] | IC50 [2] [µM] | MIC80 [3] [µg/mL] | MIC80 [4] [µg/mL] | Activity [5] | Activity [6] | Activity [7] | Activity [8] | Activity [9] | Activity [10] | Activity [11]
CCc1ccnc2c1C(=O)c1sc([N+](=O)[O-])cc1C2=O | > 128 | > 100 | 2 (≈ 6.94 µM) | 0.25 (≈ 0.867 µM) | Active | Dose-dependent effect | Active | Active | Non-Toxic | Dose-dependent effect | 
CCCc1ccnc2c1C(=O)c1sc([N+](=O)[O-])cc1C2=O | > 128 | > 100 | 2 (≈ 6.62 µM) | 0.5 (≈ 1.65 µM) |  | Dose-dependent effect | Active | Active | Non-Toxic | Dose-dependent effect | Active
